Compound in data set [1]: C/C(=C\CC[C@H](C)C(=O)O)[C@H]1CC[C@H](C(=O)O)CC1
Kind of data set: Inhibition of human DNA polymerase lambda at 20 uM using nucleotide as substrate. The procedure, abridged: (§1)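 Kinetics on full-length human pol λ at 0, 20, 40 and 60 μM compound, varying either the template-primer poly(dA)/oligo(dT)12-18 or the nucleotide substrate dTTP. Km and Vmax (pmol/h) came from Lineweaver-Burk plots and Ki from Dixon plots.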

Compound in data set [2]: C/C(=C\CC[C@H](C)C(=O)O)[C@H]1CC[C@H](C(=O)O)CC1
Nature of the data set: Inhibition of human DNA polymerase lambda at 40 uM using template primer as as substrate. The procedure, abridged:
as §1

Compound in data set [3]: C/C(=C\CC[C@H](C)C(=O)O)[C@H]1CC[C@H](C(=O)O)CC1
Kind of data set: Inhibition of human DNA polymerase lambda at 20 uM using template primer as substrate. The procedure, abridged: as §1

Compound in data set [4]: C/C(=C\CC[C@H](C)C(=O)O)[C@H]1CC[C@H](C(=O)O)CC1
Kind of data set: Inhibition of human DNA polymerase lambda at 40 uM using nucleotide as substrate. The procedure, abridged:
as §1

Compound in data set [5]: C/C(=C\CC[C@H](C)C(=O)O)[C@H]1CC[C@H](C(=O)O)CC1
Kind of data set: Inhibition of human DNA polymerase lambda at 60 uM using template primer as as substrate. The procedure, abridged:
as §1

Compound in data set [6]: C/C(=C\CC[C@H](C)C(=O)O)[C@H]1CC[C@H](C(=O)O)CC1
Kind of data set: Inhibition of human DNA polymerase lambda at 60 uM using nucleotide as substrate. Put shortly: as §1

This passage reports Vmax results from ChEMBL document CHEMBL1157184, “Hymenoic acid, a novel specific inhibitor of human DNA polymerase lambda from a fungus of Hymenochaetaceae sp” (Bioorg Med Chem, 2008).

In general, Vmax refers to the top rate of the reaction or transport when substrate is in excess.

B1: DNA polymerase lambda (Homo sapiens), Q9UGP5 (protein)
chain: MDPRGILKAFPKRQKIHADASSKVLAKIPRREEGEEAEEWLSSLRAHVVRTGIGRARAELFEKQIVQHGGQLCPAQGPGVTHIVVDEGMDYERALRLLRLPQLPPGAQLVKSAWLSLCLQERRLVDVAGFSIFIPSRYLDHPQPSKAEQDASIPPGTHEALLQTALSPPPPPTRPVSPPQKAKEAPNTQAQPISDDEASDGEETQVSAADLEALISGHYPTSLEGDCEPSPAPAVLDKWVCAQPSSQKATNHNLHITEKLEVLAKAYSVQGDKWRALGYAKAINALKSFHKPVTSYQEACSIPGIGKRMAEKIIEILESGHLRKLDHISESVPVLELFSNIWGAGTKTAQMWYQQGFRSLEDIRSQASLTTQQAIGLKHYSDFLERMPREEATEIEQTVQKAAQAFNSGLLCVACGSYRRGKATCGDVDVLITHPDGRSHRGIFSRLLDSLRQEGFLTDDLVSQEENGQQQKYLGVCRLPGPGRRHRRLDIIVVPYSEFACALLYFTGSAHFNRSMRALAKTKGMSLSEHALSTAVVRNTHGCKVGPGRVLPTPTEKDVFRLLGLPYREPAERDW
Turning to B1, the Vmax in data set [1] came to 40 pmol/h; in data set [2], 48.8 pmol/h; in data set [3], 62.5 pmol/h; in data set [4], 32.3 pmol/h; in data set [5], 40.8 pmol/h; in data set [6] it was 27 pmol/h.
